Source: ChEMBL document CHEMBL1154353, “Stereoselective behavior of the functional diltiazem analogue 1-[(4-chlorophenyl)sulfonyl]-2-(2-thienyl)pyrrolidine, a new L-type calcium channel blocker” (J Med Chem, 2009)

How the values were obtained:
[1] = Negative inotropic activity in guinea pig left atrium assessed as decrease in atrial tension at 10 uM relative to control; type: functional, Cavia porcellus, Cardiac atrium; set-up: scale not given: the % may be the effect or the level left
How it was run: (§1)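 Isolated guinea pig left atria paced at 1 Hz (0.6-0.8 ms pulses, about 50% threshold voltage) in PSS at 35 °C, pH 7.4, gassed 95% O2-5% CO2. Isometric tension recorded after 45-60 min stabilization. Cumulative concentrations 0.1-100 μM, DMSO ≤0.3%. Reported as % decrease in developed tension vs control (n = 4-6). EC50 by Probit analysis (n = 6-8), not calculated when maximum effect was <50%.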

[2] = Negative inotropic activity in guinea pig left atrium assessed as decrease in atrial tension; type: functional, tissue-based; conditions: Cavia porcellus, Cardiac atrium; how it was run: as §1
[3] = Negative chronotropic activity in guinea pig right atrium assessed as decrease in atrial rate at 50 uM relative to control; type: functional, Cavia porcellus, Cardiac atrium; set-up: scale not given: the % may be the effect or the level left
How it was run: (§2)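 Spontaneously beating guinea pig right atria in PSS at 35 °C, pH 7.4, 95% O2-5% CO2, pretreatment rate 170-195 beats/min. Cumulative concentrations 0.1-100 μM, each added at steady state, DMSO ≤0.3%. Reported as % decrease in atrial rate vs control, n = 6-8.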

Aorta [4] = assay: Vasorelaxant activity in 80 mM K+-depolarized guinea pig thoracic aortic strip assessed as inhibition of calcium-induced contraction at 100 uM; type: functional, Cavia porcellus
How it was run: (§3)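 Helicoidal guinea pig aortic strips in PSS at 35 °C, contracted with 80 mM KCl (equimolar substitution for Na+), plateau reached in about 45 min. Cumulative concentrations 0.1-500 μM in DMSO vehicle. Reported as % inhibition of contraction. IC50 by Probit analysis from log concentration-response curves (n = 6-8), not calculated when maximum effect was <50%.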

Aorta [5] = assay: Vasorelaxant activity in 80 mM K+-depolarized guinea pig thoracic aortic strip assessed as inhibition of calcium-induced contraction; type: functional, tissue-based; conditions: Cavia porcellus; how it was run: as §3
Ileum [6] = assay: Muscle relaxant activity in 80 mM K+-depolarized guinea pig ileum longitudinal smooth muscle assessed as inhibition of calcium-induced contraction; type: functional, tissue-based; conditions: Cavia porcellus
How it was run: (§4)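 Guinea pig ileum longitudinal smooth muscle, 2 cm segments under 300-400 mg resting tension. Isometric recording in PSS, washed every 20 min for 1 h, then depolarized with 80 mM K+. Compounds added cumulatively in DMSO. Reported as % inhibition of calcium-induced contraction. IC50 from log concentration-response curves by Probit analysis.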

Ileum [7] = assay: Muscle relaxant activity in 80 mM K+-depolarized guinea pig ileum longitudinal smooth muscle assessed as inhibition of calcium-induced contraction at 5 uM; type: functional, Cavia porcellus; how it was run: as §4
[8] = target: T1, Voltage-gated L-type calcium channel (Rattus norvegicus, UniProt P22002+Q02485+P27732); assay: Blockade of L-type calcium channel in Wistar rat tail artery smooth muscle cells assessed as inhibition of peak L-type barium current by whole cell patch clamp method
[9] = Negative chronotropic activity in guinea pig right atrium assessed as decrease in atrial rate at 100 uM relative to control; type: functional, Cavia porcellus, Cardiac atrium; set-up: scale not given: the % may be the effect or the level left; how it was run: as §2
Ileum [10] = assay: Muscle relaxant activity in 80 mM K+-depolarized guinea pig ileum longitudinal smooth muscle assessed as inhibition of calcium-induced contraction at 10 uM; type: functional, Cavia porcellus; how it was run: as §4
[11] = Negative inotropic activity in guinea pig left atrium assessed as decrease in atrial tension at 100 uM relative to control; type: functional, Cavia porcellus, Cardiac atrium; set-up: scale not given: the % may be the effect or the level left; how it was run: as §1
[12] = Ratio of diltiazem EC50 to compound EC50 for negative inotropic activity in guinea pig left atrium; type: functional, Cavia porcellus, Cardiac atrium
Aorta [13] = assay: Ratio of compound IC50 to diltiazem IC50 for vasorelaxant activity in 80 mM K+-depolarized guinea pig thoracic aortic strip; type: functional, Cavia porcellus
[14] = target: T1, Voltage-gated L-type calcium channel; assay: Displacement of [3H]diltiazem from […] binding site of L-type calcium channel in Wistar rat cardiomyocytes by liquid scintillation counting; type: cell-based
How it was run: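 Thawed rat cardiomyocytes (200 μg), isolated by collagenase/dispase perfusion and pooled from at least two animals. Incubated with 5 nM [3H]diltiazem and unlabeled ligand (0.1 nM to 100 μM) in 50 mM Tris pH 7.4, 25 °C, 90 min. Reaction stopped by filtration through PEI-soaked GF/B filters, then scintillation counting. Nonspecific binding defined with 100 μM diltiazem. Run in triplicate; sigmoidal fit of % specific binding.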

Row | Structure (SMILES) | EC50 [2] [µM] | IC50 (Aorta [5]) [µM] | IC50 (Ileum [6]) [µM] | IC50 [8] [µM] | inhibition (INH) [14] | inhibition (INH) ([8]; rat) | Activity [1] [%] | Activity [3] [%] | inhibition (INH) (Aorta [4]) [%] | inhibition (INH) (Ileum [7]) [%] | Activity [9] [%] | inhibition (INH) (Ileum [10]) [%] | Activity [11] [%] | Ratio EC50 [12] | Ratio IC50 (Aorta [13])
1 | CCO[C@@]1(c2ccc(Br)cc2)SC=C(C)n2c1noc2=O | 0.07 |  |  |  |  |  |  |  | 11 |  | 16 | 3 |  |  | 
2 | O=S(=O)(c1ccc(Cl)cc1)N1CCC[C@@H]1c1cccs1 | 0.23 |  | 1.07 | 27.1 |  |  |  | 10 | 24 | 94 |  |  | 98 |  | 
3 | C=CCN(c1ccccc1)S(=O)(=O)c1ccc(Cl)cc1 |  | 17.7 | 4.32 |  | Dose-dependent effect |  |  |  | 54 |  | 5 | 83 |  | 2.5 | 6.8
4 | O=S(=O)(c1ccc(Cl)cc1)N1CCCC1c1cccs1 (racemic) |  |  | 1.18 | 23.5 |  | Dose-dependent effect |  | 4 | 74 | 90 | 4 | 90 |  | 2.5 | 2.2

Now from value to molecule, other results behind:

Row | EC50 [2] [µM] | IC50 (Aorta [5]) [µM] | IC50 (Ileum [6]) [µM] | IC50 [8] [µM] | inhibition (INH) [14] | inhibition (INH) ([8]; rat) | Structure (SMILES) | Activity [1] [%] | Activity [3] [%] | inhibition (INH) (Aorta [4]) [%] | inhibition (INH) (Ileum [7]) [%] | Activity [9] [%] | inhibition (INH) (Ileum [10]) [%] | Activity [11] [%] | Ratio EC50 [12] | Ratio IC50 (Aorta [13])
5 | 0.45 | 5.16 | 2.06 | 22.2 |  |  | O=S(=O)(c1ccc(Cl)cc1)N1CCC[C@H]1c1cccs1 | 96 | 7 | 83 | 69 |  |  |  |  | 
6 |  |  | 14.8 |  |  |  | CSC1=NCCCN1S(=O)(=O)c1ccc(Cl)cc1 |  |  | 57 |  | 5 | 83 |  |  | 9.7
7 | 0.79 | 2.6 |  |  |  |  | COc1ccc([C@@H]2Sc3ccccc3N(CCN(C)C)C(=O)[C@@H]2OC(C)=O)cc1 [DILTIAZEM] |  |  | 88 |  |  | 98 |  |  | 
